In PMC5028098 (International Journal of Nanomedicine, 2016):

Tests used:
Format in all cases: cell-based, human
[1] = tested on: HUVECs; test: Transwell migration; conditions: HUVECs in TCM from treated MDA-MB231 cells, dose-dependent for HBP
[2] = tested on: MMP2; test: Western blot of MMP2 in HUVECs incubated with TCM; conditions: TCM 24 hours, dose-dependent for HBP
Summary of the method: (§1)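 HUVECs (2×10^5) were grown to 90% confluence, starved 12 h in 2% serum, then incubated 24 h with conditioned medium from MDA-MB231 cells treated with graded test-peptide concentrations. Cells were lysed on ice. Equal protein (40 μg, Bradford) was run on 10% SDS-PAGE and blotted to nitrocellulose. Primary antibody incubation was 4 h at 4°C, followed by HRP anti-rabbit IgG (1:2,000). Bands were quantified by densitometry relative to untreated-medium control; three experiments, mean ± SD.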

[3] = tested on: MMP9; test: Western blot of MMP9 in HUVECs incubated with TCM; conditions: TCM 24 hours, decreased to a greater extent than MMP2 for HBP
Summary of the method: as §1

Substance: VEGF
- effect on migration / number of invasive ECs [1]: no inhibitory effect
- expression of MMP2 in HUVECs [2]: not affected
- expression of MMP9 in HUVECs [3]: not affected
